{
  "source": "paper PMC10839685",
  "about": "(iScience, 2024)",
  "key": {"[1]": {"tested_on": "human imidazoline receptors (I1, I2)", "conditions": "cited from earlier work"}, "AgDI from E. faecalis": {"tested_on": "AgDI from E. faecalis", "conditions": "substrate, cited from earlier work"}, "[2]": {"biological_target": "T1, E. coli agmatinase (EcAGM) (Escherichia coli, UniProt P60651)", "T1 sequence (P60651 1-306)": "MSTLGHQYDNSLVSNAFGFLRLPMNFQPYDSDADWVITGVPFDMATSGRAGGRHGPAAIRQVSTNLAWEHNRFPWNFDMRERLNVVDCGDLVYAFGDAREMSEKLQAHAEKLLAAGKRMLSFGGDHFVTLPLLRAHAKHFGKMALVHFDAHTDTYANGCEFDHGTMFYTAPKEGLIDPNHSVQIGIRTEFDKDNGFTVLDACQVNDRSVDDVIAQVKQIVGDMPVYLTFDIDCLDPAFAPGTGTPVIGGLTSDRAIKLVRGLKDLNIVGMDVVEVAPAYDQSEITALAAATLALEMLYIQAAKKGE", "experiment": "E. coli agmatinase", "type": "biochemical", "conditions": "for Ki: EcAGM, competitive inhibition, pH 7.5, 100 mM HEPES, 2 mM MnCl2, substrate agmatine"}, "[3]": {"tested_on": "E. faecalis agmatine deiminase (AgDI)", "experiment": "Agmatine deiminase activity, GDH coupled enzyme assay", "type": "biochemical, Enterococcus faecalis", "conditions": "pH 7.5", "method_in_brief": "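His-tagged, codon-optimized E. faecalis AgDI was expressed in E. coli (LB without added metal, 1 mM IPTG, 16°C, 20 h) and purified by Ni-affinity chromatography. Agmatine-initiated ammonia release was coupled to GDH (2.5 U/mL) with 5 mM 2-oxoglutarate, 0.3 mM NADH and 0.8 mM ADP in HEPES-NaOH pH 7.5. Initial rates came from continuous A340 (ε 6220 M⁻¹cm⁻¹, 0.56 cm path).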"}, "[4]": {"tested_on": "EcAGM, CbAGM, GpuA, AGMAT, ARG1 and ARG2", "experiment": "HPLC analysis for metformin transformation by purified enzymes", "type": "in vitro ADME", "conditions": "1 mM metformin, 10 μg purified enzyme, 20 mM CHES pH 9, overnight", "method_in_brief": "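His-tagged enzymes were expressed in E. coli BL21(DE3) and purified by Ni-affinity IMAC. ARG2 and AGMAT were mitochondrial-signal truncations (ARG2 Δ1-24/Δ331-354, AGMAT Δ1-35). Metformin was incubated with each enzyme, then analysed by reversed-phase C18 HPLC with an isocratic mobile phase of 75:25 (v/v) acetonitrile:10 mM potassium phosphate pH 6.6, which separates guanylurea from metformin.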"}, "human PEN2 protein": {"biological_target": "human PEN2 protein", "conditions": "cited from earlier work"}, "[5]": {"biological_target": "C. butyricum agmatinase (CbAGM) (Clostridium butyricum, UniProt C4IHF6)", "sequence (C4IHF6 1-283)": "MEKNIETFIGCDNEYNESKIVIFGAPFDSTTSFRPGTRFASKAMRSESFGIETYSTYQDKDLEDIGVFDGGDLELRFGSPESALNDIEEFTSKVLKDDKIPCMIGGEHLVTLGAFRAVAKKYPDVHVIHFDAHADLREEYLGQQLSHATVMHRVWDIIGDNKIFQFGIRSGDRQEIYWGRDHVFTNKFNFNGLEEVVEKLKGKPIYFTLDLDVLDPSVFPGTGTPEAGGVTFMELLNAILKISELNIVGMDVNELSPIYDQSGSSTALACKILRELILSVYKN", "type": "biochemical", "conditions": "5000 µM"}, "[6]": {"conditions": "cited from earlier work"}, "[7]": {"conditions": "1000–2000 mg daily; cited from earlier work"}, "[8]": {"biological_target": "serine hydroxymethyltransferase 2", "conditions": "read-out: Ki, serine hydroxymethyltransferase 2; mixed inhibition; cited from earlier work"}, "type 2 diabetes patients": {"tested_on": "type 2 diabetes patients", "conditions": "cited from earlier work"}, "complex IV": {"tested_on": "complex IV", "conditions": "cited from earlier work"}},
  "note": "Several values for one entry are separate records, joined by “and”; a condition that tells them apart may be missing. Equal entries are not always repeated. Entries after “also recorded” stand apart in the source; their conditions may differ.",
  "data": [
    {"smiles": "NCCCCN=C(N)N", "note": "[agmatine]", "values": [
      {"measurement": "binding and agonism at human imidazoline receptors (I1, I2)", "setting": "[1]", "value": "micromolar range"},
      {"measurement": "Km", "setting": "AgDI from E. faecalis; read-out: KM, AgDI from E. faecalis", "value": 35, "unit": "µM"},
      {"measurement": "kcat, AgDI from E. faecalis", "setting": "AgDI from E. faecalis", "value": 840, "unit": "s⁻¹"}
    ]},
    {"smiles": "CCCCNC(=N)NC(=N)N", "note": "[buformin]", "values": [
      {"measurement": "Ki", "setting": "[2]", "value": 100, "unit": "µM"}
    ]},
    {"smiles": "CC(C)=CCN=C(N)N", "note": "[galegine]", "values": [
      {"measurement": "Ki", "setting": "[2]", "value": 7, "unit": "µM"},
      {"measurement": "inhibition of agmatine deiminase (AgDI)", "setting": "[3]; 5 mM galegine", "value": "not inhibited"}
    ]},
    {"smiles": "CN(C)C(=N)N=C(N)N", "note": "[metformin]", "values": [
      {"measurement": "transformation of metformin by ureohydrolase homologs", "setting": "[4]", "value": "No metabolism; also recorded: No transformation"},
      {"measurement": "binding constant, human PEN2 protein", "setting": "human PEN2 protein", "value": "micromolar range"},
      {"measurement": "predicted reduction in the maximum velocity of EcAGM-like enzymes", "setting": "[2]; 5 mM metformin, 20 μM agmatine, steady state Michaelis-Menten model", "value": 83, "unit": "%"},
      {"measurement": "Ki", "setting": "[2]", "value": "1100 µM and 1000 µM and ~1000 µM"},
      {"measurement": "predicted reduction in the maximum velocity of CbAGM-like enzymes", "setting": "[5]", "value": 27, "unit": "%"},
      {"measurement": "concentration of metformin in the human gut", "setting": "[6]", "value": "1000 to 10000", "unit": "µM"},
      {"measurement": "inhibition of agmatine deiminase (AgDI)", "setting": "[3]; 50 mM metformin", "value": "not inhibited"},
      {"measurement": "inhibition of agmatine deiminase (AgDI)", "setting": "[3]; 50 mM metformin, listed as Metformin", "value": "does not inhibit"},
      {"measurement": "fraction excreted into wastewater", "setting": "[7]", "value": "> 80", "unit": "%"},
      {"measurement": "Ki", "setting": "[8]", "value": 13000, "unit": "µM"},
      {"measurement": "effectiveness of intravenous administration in type 2 diabetes patients", "setting": "type 2 diabetes patients", "value": "little or no effectiveness"},
      {"measurement": "inhibitory concentration, mitochondrial respiration proteins like complex IV", "setting": "complex IV", "value": "hundreds of micromolar"}
    ]},
    {"smiles": "[H]/N=C(/N)N/C(=N/[H])NCCc1ccccc1", "note": "[phenformin]", "values": [
      {"measurement": "Ki", "setting": "[2]", "value": 600, "unit": "µM"}
    ]}
  ]
}
